Assay results from ChEMBL document CHEMBL3112572, “Substituted 4-phenyl-2-aminoimidazoles and 4-phenyl-4,5-dihydro-2-aminoimidazoles as voltage-gated sodium channel modulators” (Eur J Med Chem, 2014).

What was measured:
[1] = molecular target: T1, Sodium channel protein type 3 subunit alpha (Homo sapiens, UniProt Q9NY46); assay: Modulation of human Nav1.3 in open-inactivated state assessed as inhibition of inward current after 4 mins by whole-cell electrophysiology
[2] = molecular target: T1, Sodium channel protein type 3 subunit alpha; assay: Modulation of human Nav1.3 in closed state assessed as inhibition of inward current after 4 mins by whole-cell electrophysiology
How it was run: (§1)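 Automated whole-cell patch clamp (QPatch HT) on trypsin-EDTA-dissociated cells held in serum-free medium. Closed-state test pulse depolarizes from -100 mV. 0.1% DMSO vehicle for 4 min is followed by four cumulative bolus concentrations (0.3–10 µM, 0.1% DMSO final), each incubated 4 min. Peak inward current from the last three sweeps is compared with vehicle, and IC50 comes from a 4-parameter logistic fit constrained 0–100%, n≥3.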

[3] = molecular target: T2, Sodium channel protein type 4 subunit alpha (Homo sapiens, UniProt P35499); assay: Modulation of human Nav1.4 in closed state assessed as inhibition of inward current after 4 mins by whole-cell electrophysiology; how it was run: as §1
[4] = molecular target: T3, Sodium channel protein type 9 subunit alpha (Homo sapiens, UniProt Q15858); assay: Modulation of human Nav1.7 in open-inactivated state assessed as inhibition of inward current after 4 mins by whole-cell electrophysiology
T3 sequence (Q15858 whole entry): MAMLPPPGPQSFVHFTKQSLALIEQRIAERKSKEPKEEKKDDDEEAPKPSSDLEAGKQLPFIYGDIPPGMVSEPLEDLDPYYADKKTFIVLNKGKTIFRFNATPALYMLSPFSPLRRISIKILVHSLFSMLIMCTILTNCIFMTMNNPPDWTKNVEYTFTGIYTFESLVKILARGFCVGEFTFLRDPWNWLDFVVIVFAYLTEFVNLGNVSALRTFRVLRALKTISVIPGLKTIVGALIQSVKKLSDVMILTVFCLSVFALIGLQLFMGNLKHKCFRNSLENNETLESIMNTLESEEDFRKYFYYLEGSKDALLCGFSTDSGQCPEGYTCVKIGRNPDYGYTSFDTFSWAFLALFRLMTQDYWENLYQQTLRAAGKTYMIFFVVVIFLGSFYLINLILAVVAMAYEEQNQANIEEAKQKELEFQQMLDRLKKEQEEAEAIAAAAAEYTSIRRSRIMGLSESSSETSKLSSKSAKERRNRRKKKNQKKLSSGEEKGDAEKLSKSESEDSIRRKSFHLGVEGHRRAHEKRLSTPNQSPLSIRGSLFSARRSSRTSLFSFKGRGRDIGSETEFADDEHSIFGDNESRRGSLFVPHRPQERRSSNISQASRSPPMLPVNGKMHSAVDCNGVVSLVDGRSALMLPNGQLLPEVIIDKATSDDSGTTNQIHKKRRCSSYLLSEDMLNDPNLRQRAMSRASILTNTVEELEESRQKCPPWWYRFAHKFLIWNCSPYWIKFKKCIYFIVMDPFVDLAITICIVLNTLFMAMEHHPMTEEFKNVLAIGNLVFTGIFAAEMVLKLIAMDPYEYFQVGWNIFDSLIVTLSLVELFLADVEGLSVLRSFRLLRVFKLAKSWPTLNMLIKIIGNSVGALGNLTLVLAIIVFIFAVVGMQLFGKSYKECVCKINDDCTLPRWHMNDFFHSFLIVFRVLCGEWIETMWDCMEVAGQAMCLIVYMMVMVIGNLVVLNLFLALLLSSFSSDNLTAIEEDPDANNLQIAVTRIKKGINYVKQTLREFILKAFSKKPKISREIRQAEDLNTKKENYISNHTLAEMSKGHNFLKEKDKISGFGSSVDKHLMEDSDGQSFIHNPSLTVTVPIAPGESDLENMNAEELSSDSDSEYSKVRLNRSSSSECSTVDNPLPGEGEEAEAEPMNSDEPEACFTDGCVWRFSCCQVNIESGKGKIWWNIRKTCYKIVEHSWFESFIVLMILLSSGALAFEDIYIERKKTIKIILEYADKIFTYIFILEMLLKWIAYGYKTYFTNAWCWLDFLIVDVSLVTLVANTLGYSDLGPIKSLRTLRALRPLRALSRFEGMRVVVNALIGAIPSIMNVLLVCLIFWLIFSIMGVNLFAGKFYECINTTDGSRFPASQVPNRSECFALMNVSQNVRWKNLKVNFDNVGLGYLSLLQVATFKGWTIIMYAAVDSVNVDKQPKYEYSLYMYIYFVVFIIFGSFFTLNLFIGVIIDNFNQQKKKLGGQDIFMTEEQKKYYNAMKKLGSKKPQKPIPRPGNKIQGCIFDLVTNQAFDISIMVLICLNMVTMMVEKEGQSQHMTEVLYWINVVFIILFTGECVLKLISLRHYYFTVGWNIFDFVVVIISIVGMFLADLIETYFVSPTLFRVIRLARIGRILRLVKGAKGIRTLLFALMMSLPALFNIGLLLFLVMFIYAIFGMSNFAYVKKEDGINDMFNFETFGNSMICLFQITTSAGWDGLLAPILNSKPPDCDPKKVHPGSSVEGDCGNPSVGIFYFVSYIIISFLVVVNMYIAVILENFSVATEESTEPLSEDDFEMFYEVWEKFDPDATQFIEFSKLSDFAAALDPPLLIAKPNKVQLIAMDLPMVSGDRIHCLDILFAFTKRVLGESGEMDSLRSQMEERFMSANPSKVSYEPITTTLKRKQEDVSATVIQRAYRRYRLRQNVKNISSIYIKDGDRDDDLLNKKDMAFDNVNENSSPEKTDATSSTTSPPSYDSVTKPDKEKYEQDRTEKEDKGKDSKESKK
How it was run: (§2)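 Cells dissociated with trypsin-EDTA are kept in serum-free medium and recorded by QPatch HT whole-cell clamp with a high-frequency, pathophysiological protocol. The open-inactivated test pulse depolarizes from about -70 mV. After 4 min of vehicle (0.1% DMSO), 0.3–10 µM is added cumulatively, 4 min per level. Percent inhibition of peak inward current uses the mean of the last three sweeps against vehicle. IC50 is fitted by a constrained 4-parameter logistic, mean ± SD of ≥3 experiments.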

[5] = molecular target: T3, Sodium channel protein type 9 subunit alpha; assay: Modulation of human Nav1.7 in closed state assessed as inhibition of inward current after 4 mins by whole-cell electrophysiology; how it was run: as §1
[6] = molecular target: T2, Sodium channel protein type 4 subunit alpha; assay: Modulation of human Nav1.4 in open-inactivated state assessed as inhibition of inward current after 4 mins by whole-cell electrophysiology; how it was run: as §2

T1 sequence (Q9NY46 whole entry): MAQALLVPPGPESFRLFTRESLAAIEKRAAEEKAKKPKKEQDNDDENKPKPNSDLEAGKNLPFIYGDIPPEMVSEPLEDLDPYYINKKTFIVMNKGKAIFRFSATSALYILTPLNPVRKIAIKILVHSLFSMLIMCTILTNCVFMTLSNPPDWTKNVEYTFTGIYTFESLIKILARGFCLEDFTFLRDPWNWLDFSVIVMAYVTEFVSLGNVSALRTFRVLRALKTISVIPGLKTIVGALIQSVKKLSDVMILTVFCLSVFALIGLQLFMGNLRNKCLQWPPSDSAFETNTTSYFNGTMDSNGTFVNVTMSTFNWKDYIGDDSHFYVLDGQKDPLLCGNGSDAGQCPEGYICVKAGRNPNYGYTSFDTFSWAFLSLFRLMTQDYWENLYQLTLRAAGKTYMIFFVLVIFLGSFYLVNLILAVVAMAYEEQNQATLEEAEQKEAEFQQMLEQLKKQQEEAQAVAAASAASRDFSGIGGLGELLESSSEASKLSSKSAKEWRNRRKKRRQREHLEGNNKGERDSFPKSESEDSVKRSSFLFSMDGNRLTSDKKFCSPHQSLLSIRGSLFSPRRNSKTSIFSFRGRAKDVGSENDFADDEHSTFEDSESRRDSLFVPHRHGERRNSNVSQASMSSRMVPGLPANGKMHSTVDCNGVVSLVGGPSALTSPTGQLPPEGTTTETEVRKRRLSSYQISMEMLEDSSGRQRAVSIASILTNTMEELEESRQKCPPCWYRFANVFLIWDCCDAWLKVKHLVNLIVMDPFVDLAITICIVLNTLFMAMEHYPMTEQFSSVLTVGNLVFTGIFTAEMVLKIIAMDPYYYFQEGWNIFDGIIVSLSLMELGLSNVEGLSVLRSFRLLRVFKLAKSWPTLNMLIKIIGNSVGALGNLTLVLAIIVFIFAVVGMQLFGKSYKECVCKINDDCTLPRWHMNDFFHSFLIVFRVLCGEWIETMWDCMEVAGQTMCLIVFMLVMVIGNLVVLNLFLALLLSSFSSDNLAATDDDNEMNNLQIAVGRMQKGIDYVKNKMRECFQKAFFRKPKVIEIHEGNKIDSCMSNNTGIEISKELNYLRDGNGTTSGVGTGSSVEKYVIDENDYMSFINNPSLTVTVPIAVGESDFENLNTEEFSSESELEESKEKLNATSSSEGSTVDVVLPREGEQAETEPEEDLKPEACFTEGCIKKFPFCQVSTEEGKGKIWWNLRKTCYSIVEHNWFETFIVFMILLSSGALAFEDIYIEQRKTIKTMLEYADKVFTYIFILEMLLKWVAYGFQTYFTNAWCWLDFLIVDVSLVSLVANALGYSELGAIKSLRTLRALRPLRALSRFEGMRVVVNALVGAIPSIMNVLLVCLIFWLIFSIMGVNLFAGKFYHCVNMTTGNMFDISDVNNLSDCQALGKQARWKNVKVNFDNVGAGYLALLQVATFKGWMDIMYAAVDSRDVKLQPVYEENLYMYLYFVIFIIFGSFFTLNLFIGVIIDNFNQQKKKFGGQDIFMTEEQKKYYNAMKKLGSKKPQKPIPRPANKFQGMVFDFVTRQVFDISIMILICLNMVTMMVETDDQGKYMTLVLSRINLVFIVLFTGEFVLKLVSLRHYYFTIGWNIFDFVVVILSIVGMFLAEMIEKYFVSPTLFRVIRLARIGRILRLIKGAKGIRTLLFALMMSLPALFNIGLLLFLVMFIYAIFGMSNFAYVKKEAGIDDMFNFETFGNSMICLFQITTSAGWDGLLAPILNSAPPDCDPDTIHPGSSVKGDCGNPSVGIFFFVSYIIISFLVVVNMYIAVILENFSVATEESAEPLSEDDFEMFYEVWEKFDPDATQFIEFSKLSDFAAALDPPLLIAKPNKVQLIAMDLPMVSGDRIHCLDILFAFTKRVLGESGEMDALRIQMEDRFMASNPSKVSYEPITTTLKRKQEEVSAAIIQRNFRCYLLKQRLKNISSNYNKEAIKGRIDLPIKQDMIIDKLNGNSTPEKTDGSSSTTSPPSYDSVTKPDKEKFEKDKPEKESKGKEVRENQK

Compound	IC50 [1] [µM]	IC50 [2] [µM]	IC50 [3] [µM]	IC50 [4] [µM]	IC50 [5] [µM]	IC50 [6] [µM]
CNc1nc(-c2cccc(NC(=O)c3cc4ccccc4[nH]3)c2)cn1C(=O)OC(C)(C)C	> 30	> 30	> 30	> 30	> 30	> 30
CC(C)(C)OC(=O)n1cc(-c2ccc(NC(=O)c3ccc[nH]3)cc2)nc1N	> 30	> 30	> 30	> 30	> 30	> 30
Nc1nc(-c2cccc(NC(=O)c3ccc[nH]3)c2)c[nH]1	> 30	> 30	> 30	> 30	> 30	> 30
Nc1nc(-c2ccc(NC(=O)c3ccc[nH]3)cc2)c[nH]1	> 30	> 30	> 30	27	> 30	> 30
CC(C)(C)OC(=O)n1cc(-c2cccc(NC(=O)c3cc[nH]c3)c2)nc1N	23	> 30	> 30	> 30	> 30	> 30
Nc1nc(-c2cccc(NC(=O)c3cc[nH]c3)c2)c[nH]1	12	> 30	> 30	> 30	> 30	15
CC(C)(C)OC(=O)n1cc(-c2cccc(NC(=O)c3cc4ccccc4[nH]3)c2)nc1N	26	> 30	> 30	> 30	> 30	> 30
CC(C)(C)OC(=O)n1cc(-c2cccc(NC(=O)c3c[nH]c4ccccc34)c2)nc1N	27	> 30	> 30	> 30	> 30	26
Nc1nc(-c2cccc(NC(=O)c3c[nH]c4ccccc34)c2)c[nH]1	12	> 30	> 30	26	> 30	14
CC(C)(C)OC(=O)n1cc(-c2cccc(NC(=O)[C@H]3CCCN3)c2)nc1N	> 30	> 30	> 30	29	> 30	> 30
CC(C)(C)OC(=O)n1cc(-c2ccc(NC(=O)[C@@H]3CCCN3)cc2)nc1N	25	> 30	> 30	19	> 30	> 30
CC(C)(C)OC(=O)n1cc(-c2cccc(NC(=O)c3ccc[nH]3)c2)nc1N	25	> 30	> 30	> 30	> 30	25

Next, values leading:

IC50 [1] [µM]	IC50 [2] [µM]	IC50 [3] [µM]	IC50 [4] [µM]	IC50 [5] [µM]	IC50 [6] [µM]	Compound
> 30	> 30	> 30	> 30	> 30	> 30	CNc1nc(-c2cccc(NC(=O)c3cc4ccccc4[nH]3)c2)c[nH]1
27	> 30	> 30	22	> 30	> 30	CC(C)(C)OC(=O)n1cc(-c2ccc(NC(=O)c3ccco3)cc2)nc1N
22	> 30	> 30	> 30	> 30	28	CC(C)(C)OC(=O)n1cc(-c2ccc(NC(=O)c3cc4ccccc4[nH]3)cc2)nc1N
> 30	> 30	> 30	> 30	> 30	> 30	Nc1nc(-c2cccc(NC(=O)c3cc4ccccc4[nH]3)c2)c[nH]1
> 30	> 30	> 30	> 30	> 30	> 30	Nc1nc(-c2ccc(NC(=O)c3cc4ccccc4[nH]3)cc2)c[nH]1
> 30	> 30	> 30	> 30	> 30	> 30	CC(C)(C)OC(=O)n1cc(-c2ccc(NC(=O)[C@H]3CCCN3)cc2)nc1N
13	> 30	> 30	> 30	> 30	> 30	Nc1nc(-c2ccc(NC(=O)[C@@H]3CCCN3)cc2)c[nH]1
> 30	> 30	> 30	26	> 30	> 30	CNc1nc(-c2cccc(NC(=O)c3ccco3)c2)cn1C(=O)OC(C)(C)C
25	> 30	> 30	19	> 30	> 30	Nc1nc(-c2cccc(NC(=O)c3ccc[nH]3)c2)cn1C(=O)c1ccc[nH]1
10.5					2	CCN(CC)CC(=O)Nc1c(C)cccc1C [LIDOCAINE]
